# PfM18AAP inh: PfM18AAP inhibitors, malaria aminopeptidase, primary screen, biochemical, QFRET, recombinant enzyme; H-Glu-NHMec fluorogenic cleavage; inhibition, % at 7.35 µM; hit rate 1.2% among 290,000;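 active means inhibition above the campaign mean inhibition over all tested compounds plus 3 SD, cut at about 28% in these data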
# TbHK1 inh: Trypanosoma brucei hexokinase 1 inhibitors, primary screen, biochemical, G6PDH-coupled NADH absorbance, MLSCN library | recombinant TbHK1, G6PDH-coupled NADH A340 | inhibition, % at 10 µM | AID 1430, 2008 | hit rate 0.11% among 220,000 | hexokinase 1 [Trypanosoma brucei];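 active means inhibition of 50% or more in the single-dose primary screen; inactive means inhibition below 50%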
# RBBP9 inh: human RBBP9 inhibitors, primary screen, biochemical, fluorescence polarization, FP-Rh probe, HTS. hit rate 0.2% among 220,000. recombinant RBBP9. Serine hydrolase RBBP9 (Homo sapiens), O75884. AID 1515, 2009. inhibition, % at 7.94 µM;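 active means inhibition above the campaign mean of all tested compounds plus 3 SD, cut at about 14% in these data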
# Target sequence (O75884 whole entry, looked up): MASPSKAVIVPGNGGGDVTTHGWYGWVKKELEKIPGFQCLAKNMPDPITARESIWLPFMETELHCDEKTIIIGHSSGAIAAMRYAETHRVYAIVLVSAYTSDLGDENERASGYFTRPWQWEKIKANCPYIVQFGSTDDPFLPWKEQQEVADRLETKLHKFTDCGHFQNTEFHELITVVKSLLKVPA
#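 System: RBBP9 protein / Quantity: 2.5 µM RBBP9 dispensing solution, before mixing / Also added: Serine-hydrolase probe FP-Rh, 375 nM pre-mixing / Dosing: 7.94 µM single dose, 0.794% DMSO / Timing: enzyme-compound preincubation 30 min, then probe labeling 45 min, 25 °C / Signal: FP readout at 525/598 nm / Controls: DMSO-treated enzyme wells and wells lacking RBBP9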
# TNF death inh: inhibitors of TNF-alpha triggered necroptosis, primary screen, cell-based, Jurkat FADD-/-, single concentration; Jurkat FADD-/- TNF necroptosis rescue, ATP luminescence, 24 h; 0 = TNF only, 100 = no-TNF cells; activation (protection from cell death), % at 10 µM; hit rate 0.068% among 220,000;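 active means activation, meaning protection from cell death, of at least 50% relative to plate controls; inactive means activation below 50%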;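 further: necroptosis triggered by 40 ng/mL TNF-alpha added together with compound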
# Lipid droplet: inhibitors of hepatocyte lipid droplet formation, primary screen, imaging, high-throughput imaging, BODIPY stain; AML12 mouse hepatocytes, oleate lipid droplets; inhibition, % at 6.5 µM; hit rate 0.4% among 240,000; AID 1656, 2009;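 active means lipid droplet intensity inhibited by at least 50%, with more than 500 cells counted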
#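 Assay system: AML12 hepatocytes (mouse); Probe or stimulus: oleic acid at 100 µM to induce lipid droplet formation; Dosing: compound at 6.5 µM only; Schedule: compound with oleate, overnight; Detection: fluorescence imaging, 20x objective, two fields per well; Measure: % inhibition of lipid droplet signal.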
# L929 necroptosis: inhibitors of zVAD-triggered necroptosis, primary screen, L929 cells; L929 zVAD necroptosis rescue, ATP luminescence, 24 h; with zVAD 60 µM; viability rescue, % at 10 µM; hit rate 0.38% among 220,000;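 active means activation, scaled between plate controls, above about 75%, limit read from the data; inactive means activation under that limit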
# Lipid drop inh: hepatocyte lipid droplet accumulation inhibitors, confirmation, imaging, AML12 mouse hepatocytes, single concentration, high-content. shares compounds with Lipid droplet. BODIPY lipid droplet imaging; droplets induced with 100 µM oleic acid. inhibition, % at 5.2 µM. hit rate 65% among 870. AID 463183, 2010;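 active means inhibition of lipid droplet metric at least 50%, with more than 300 cells in each of four replicates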
# AML12 cytotox: AML12 hepatocyte cytotoxicity, counter-screen for hepatic lipid droplet formation project, imaging, DAPI nuclear morphology imaging; hit rate 3% among 870; AID 463200, 2010; AML12 mouse hepatocytes; active compounds read high; cells fed 100 µM oleate overnight; z-score at 5 µM; shares compounds with Lipid droplet; in the data active means z-score above about 6.3;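 further: compound exposure lasted overnight at 37 °C before fixation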
# AML12 tox conf: AML12 hepatocyte cytotoxicity, confirmation, cytotoxicity control for hepatic lipid droplet formation project, cell-based, single concentration; shares compounds with Lipid droplet; AML12 mouse hepatocyte viability, ATP luminescence; cells loaded with 100 µM oleic acid; cytotoxicity, % at 50 µM; 530 tested, under 10 active;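 active means cytotoxicity above 50% in each of four replicates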;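 further: compound exposure lasted overnight at 37 °C before the ATP read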
# A number is an active result; i = inactive; nt = no result shown. A selection: hits, their analogues and other compounds. The true share with any hit is near 2%.
SMILES,PfM18AAP inh,TbHK1 inh,RBBP9 inh,TNF death inh,Lipid droplet,L929 necroptosis,Lipid drop inh,AML12 cytotox,others
Cc1cccc(Nc2ncnc3ccccc23)c1,i,i,i,i,66,i,53,13,
CCc1c(-c2n[nH]c(=S)n2Cc2ccccc2)csc1C,i,i,i,i,nt,i,nt,nt,
CSc1nc2sc3c(c2c(=O)[nH]1)CC(C)(C)OC3,i,nt,nt,nt,i,nt,nt,nt,
O=C(/C=C/c1ccc(Cl)cc1)NC(=S)Nc1ccc(NC(=O)c2ccco2)cc1,i,i,i,i,57,i,i,i,
COc1ccc(C)cc1S(=O)(=O)N(CC(=O)O)c1ccc(C)cc1,i,i,i,i,53,i,i,i,
COCCn1cnc2c(c1=O)c1nc3ccccc3nc1n2/N=C/c1ccc(OC)c(OC)c1,i,i,i,i,53,i,i,i,
CCCCN(C(=O)c1cc2ccccc2o1)c1c(N)n(CCC)c(=O)[nH]c1=O,i,i,i,i,i,i,nt,nt,
COC(=O)c1cn(NC(=O)c2ccc([N+](=O)[O-])cc2Cl)c(=O)c2ccccc12,i,i,i,i,50,i,i,i,
Cc1ccc2c(CC(=O)Nc3cccc(S(=O)(=O)N4CCOCC4)c3)coc2c1,i,i,i,i,i,i,nt,nt,
COc1ccc(CNC(=O)CN2CCN(C(c3ccccc3)c3ccccc3)CC2)cc1,i,i,i,i,i,i,nt,nt,
CC(C)(C)c1cc(NC(=O)Nc2ccc(Cl)cc2Cl)no1,i,i,i,i,50,i,i,i,
Cc1ccccc1C(=O)NC1CCN(Cc2nnnn2C2CCCC2)CC1,i,i,i,i,63,i,i,i,
COc1cccc2[nH]c3ccccc3c(=O)c12,i,nt,nt,nt,i,nt,nt,nt,
O=S(=O)(Cc1ccccc1Cl)NCCc1ccc(F)cc1,i,nt,nt,nt,i,nt,nt,nt,
CN(C(=O)CSc1cc(C(=O)c2nccn2C)c2ccccc2n1)c1ccccc1,i,i,i,i,81,i,i,i,
Cc1cccc(Nc2nc(N)c([N+](=O)[O-])c(N3CCCC(C)C3)n2)c1 (stereo unspecified),i,i,i,i,62,i,91,i,AML12 tox conf=74
CCOC(=O)c1ccc(-n2c(N)c(C(=O)NCc3ccco3)sc2=S)cc1,i,i,i,i,nt,i,nt,nt,
CC(Sc1nnc(Nc2ccccc2)s1)C(=O)Nc1nc(-c2ccccc2)cs1 (stereo unspecified),i,i,i,i,54,i,96,i,AML12 tox conf=i
COc1ccc(OC)c(NC(=O)Cc2coc3ccc4ccccc4c23)c1,i,i,i,i,51,i,85,i,AML12 tox conf=i
O=C(O)c1ccc2c(c1)C(=O)N(N1C(=O)c3ccccc3C1=O)C2=O,i,i,i,i,i,i,nt,nt,
O=C(O)c1ccc(Nc2nc(-c3ccccc3)cs2)cc1,i,i,i,i,i,i,nt,nt,
CN1CCN(C(=S)NC(=O)c2ccc(Br)cc2)CC1,i,i,i,i,i,i,nt,nt,
CCOC(=O)c1cc(-c2ccc(F)cc2)n(CC(=O)NC(C)CC)c1C (stereo unspecified),i,i,i,i,70,i,66,i,AML12 tox conf=i
Cc1cc(C)c(C)c(S(=O)(=O)NC2CCN(Cc3ccccc3)CC2)c1C,i,i,i,i,i,i,nt,nt,
C=CCOc1ccc(/C=N/NC(=O)c2cc3c(OC)cc(OC)cc3[nH]2)cc1,i,nt,nt,nt,56,nt,i,i,
SMILES,PfM18AAP inh,TbHK1 inh,RBBP9 inh,TNF death inh,Lipid droplet,L929 necroptosis,Lipid drop inh,AML12 cytotox,others
O=S(=O)(/N=C(/Nc1ccc(Cl)cc1Cl)c1ccccc1)c1cccs1,i,i,i,i,i,i,nt,nt,
CCCCCc1cc(=O)oc2c(C(CCN3CCCC(C)C3)c3ccc(N(C)C)cc3)c(OC)cc(OC)c12 (stereo unspecified),nt,i,nt,i,62,i,i,i,
CCN(C(=O)CSc1nc2ccccc2c(=O)n1C(C)COC)C1CCS(=O)(=O)C1 (stereo unspecified),i,i,i,i,i,i,nt,nt,
CCc1ccc2[nH]c(=O)c(C(c3nnnn3CCOC)N3CCN(c4ccc(F)cc4)CC3)cc2c1 (stereo unspecified),i,i,i,i,i,i,nt,nt,
CC12CCC(C(=O)N(NC(=O)c3ccccc3Cl)C1=O)C2(C)C (stereo unspecified),i,i,i,i,i,i,nt,nt,
Cc1cc(-n2cnnn2)cc(C)c1S(=O)(=O)NCCOc1ccccc1,i,nt,nt,nt,61,nt,i,i,
O=C(CN1CCN(c2ccccc2)CC1)N1N=CCC1c1ccccc1 (stereo unspecified),i,i,i,i,nt,i,nt,nt,
O=C1C2CC=CCC2C(=O)N1c1n[nH]c(Cc2ccccc2)n1 (stereo unspecified),i,i,i,i,i,i,nt,nt,
CCOC(=O)c1c(C)[nH]c(N=Nc2ccccc2C)c1C,i,i,i,i,68,i,106,i,AML12 tox conf=i
Cc1ccc2[nH]c(=O)c3cc(C(=O)N(C)C4CCCCC4)sc3c2c1,i,nt,nt,nt,i,nt,nt,nt,
COc1ccc(C2(c3ccc(OC)cc3)NC(=O)N(CC(=O)Nc3ccccc3C)C2=O)cc1,i,nt,nt,nt,60,nt,104,i,AML12 tox conf=i
COC(=O)c1ccccc1-n1cccc1C(=O)NP(=O)(N1CCOCC1)N1CCOCC1,i,i,i,i,i,i,nt,nt,
NC(=O)CC(NC(=O)Cc1cccc2ccccc12)c1ccc(N2CCN(c3ccc(F)cc3)CC2)c([N+](=O)[O-])c1 (stereo unspecified),nt,i,nt,i,53,i,i,i,
Cc1nn(-c2ccccc2)c2c1C(c1ccc(Br)s1)C(C#N)=C(N)O2 (stereo unspecified),i,i,i,i,i,i,nt,nt,
COc1ccc(NC(=O)COC(=O)/C=C/C(=O)OCC(=O)Nc2ccc(OC)c(Cl)c2)cc1Cl,i,i,i,i,63,i,i,i,
C/C(=N\N=C(/N)c1nonc1N)c1ccc2c(c1)OCO2,i,i,i,i,66,i,i,i,
C/C=C\C=C/C(=O)Nc1cccc(C2=NOC3(C2)C[C@@H](C(N)=O)N(C(=O)/C=C/C=C\C)C3)c1 (stereo partly specified),nt,i,nt,i,i,i,nt,nt,
